{"source": "ChEMBL document CHEMBL4024779", "about": "“Novel Terminal Bipheny-Based Diapophytoene Desaturases (CrtN) Inhibitors as Anti-MRSA/VISR/LRSA Agents with Reduced hERG Activity” (J Med Chem, 2018)", "key": {"[1]": {"assay": "AUC (0 to infinity) in Sprague-Dawley rat at 5 mg/kg, iv administered as single dose by LC-MS/MS analysis", "format": "ADME, organism-based", "set-up": "dose 5 mg/kg, time infinity, route intravenous", "settings": "in vivo"}, "[2]": {"assay": "Inhibition of CrtN in methicillin-resistant Staphylococcus aureus LRSA205 assessed as reduction in staphyloxanthin levels after 48 hrs by spectrophotometric method-based pigment inhibition assay"}, "Rattus norvegicus": {"system": "Rattus norvegicus", "assay": "Toxicity in Sprague-Dawley rat at 60 to 1000 mg/kg, po administered as single dose assessed as mortality measured immediately post administration", "format": "organism-based", "settings": "in vivo", "in_short": "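Rats, 30 in total, randomised into three groups. Each received a single oral dose of 60, 250 or 1000 mg/kg on day 1. Poisoning symptoms, mortality, behaviour, water and food consumption and body weight monitored immediately and over 2 weeks.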"}, "[3]": {"assay": "Tmax in Sprague-Dawley rat at 10 mg/kg, po administered as single dose by LC-MS/MS analysis", "format": "ADME, organism-based", "settings": "in vivo"}, "[4]": {"assay": "Tmax in Sprague-Dawley rat at 5 mg/kg, iv administered as single dose by LC-MS/MS analysis", "format": "ADME, organism-based", "settings": "in vivo"}, "[5]": {"assay": "Tmax in Sprague-Dawley rat at 10 mg/kg, ip administered as single dose by LC-MS/MS analysis", "format": "ADME, organism-based", "settings": "in vivo"}, "Staphylococcus aureus [6]": {"system": "Staphylococcus aureus", "assay": "In vivo anti-virulence activity against methicillin-resistant Staphylococcus aureus LRSA202 infected in BALB/c mouse model assessed as reduction in bacterial load in kidney at 0.1 mg bid for 3.5 days administered intraperitoneally 6 hrs post infection by serial dilution method relative to control", "format": "functional, organism-based", "in_short": "(§1)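 Mice were infected by retro-orbital injection with LRSA56 (5.0 × 10^7 CFU) or LRSA202 (7.0 × 10^7 CFU). Compound was given intraperitoneally 6 h after infection. […] Log10 CFU was counted in kidneys and hearts, with groups compared by two-tailed Mann-Whitney test.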"}, "[7]": {"assay": "Half life in Sprague-Dawley rat at 5 mg/kg, iv administered as single dose by LC-MS/MS analysis", "format": "ADME, organism-based", "settings": "in vivo"}, "Staphylococcus aureus [8]": {"system": "Staphylococcus aureus", "assay": "In vivo anti-virulence activity against Staphylococcus aureus Newman infected in BALB/c mouse model assessed as reduction in bacterial load in heart at 0.2 mg bid for 3.5 days administered orally 6 hrs post infection by serial dilution method relative to control", "format": "functional, organism-based", "in_short": "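Mice got 3.1 × 10^7 CFU S. aureus Newman by retro-orbital injection. Oral compound was given b.i.d. for 3.5 d, starting 6 h after infection. […] Log10 CFU was counted per kidney and per heart.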"}, "Staphylococcus aureus [9]": {"system": "Staphylococcus aureus", "assay": "In vivo anti-virulence activity against methicillin-resistant Staphylococcus aureus Mu50 infected in BALB/c mouse model assessed as reduction in bacterial load in kidneys at 0.05 mg bid for 3.5 days administered intraperitoneally 6 hrs post infection by serial dilution method", "format": "functional", "set-up": "scale not given: the % may be the effect or the level left"}, "[10]": {"assay": "AUC (0 to 24 hrs) in Sprague-Dawley rat at 10 mg/kg, ip administered as single dose by LC-MS/MS analysis", "format": "ADME, organism-based", "set-up": "dose 10 mg/kg, time < 24 hr, route intraperitoneal", "settings": "in vivo"}, "Staphylococcus aureus [11]": {"system": "Staphylococcus aureus", "assay": "In vivo anti-virulence activity against methicillin-resistant Staphylococcus aureus LRSA56 infected in BALB/c mouse model assessed as reduction in bacterial load in kidney at 0.1 mg bid for 3.5 days administered intraperitoneally 6 hrs post infection by serial dilution method relative to linezolid", "format": "functional", "set-up": "scale not given: the % may be the effect or the level left", "in_short": "as §1"}}, "note": "Active and inactive are the calls of the source. No cut-off for these calls is given here.", "data": [{"molecule": "CN(C/C=C/c1ccc(-c2ccccc2)cc1)Cc1coc2ccccc12.Cl", "values": [{"measurement": "AUC(0-inf)", "setting": "[1]", "result": 2.86, "unit": "µg·h/mL"}, {"measurement": "IC50", "setting": "[2]", "result": 10.5, "unit": "nM"}, {"measurement": "Activity", "setting": "Rattus norvegicus", "result": "Non-Toxic"}, {"measurement": "Tmax", "setting": "[3]", "result": 2, "unit": "h"}, {"measurement": "Tmax", "setting": "[4]", "result": 4.8, "unit": "min"}, {"measurement": "Tmax", "setting": "[5]", "result": 3, "unit": "h"}, {"measurement": "Activity", "setting": "Staphylococcus aureus [6]", "result": "Active"}, {"measurement": "half-life", "setting": "[7]", "result": 2.46, "unit": "h"}, {"measurement": "Activity", "setting": "Staphylococcus aureus [8]", "result": "inactive"}, {"measurement": "Activity", "setting": "Staphylococcus aureus [9]", "result": ">91.8", "unit": "%"}, {"measurement": "AUC(0-t) at 24 h", "setting": "[10]", "result": 975, "unit": "µg·h/mL"}, {"measurement": "Activity", "setting": "Staphylococcus aureus [11]", "result": ">54.3", "unit": "%"}]}]}
